Consider 5 compounds from ChEMBL document CHEMBL3244170, “Synthesis and biological evaluation of 9,11-azo-13-oxa-15-hydroxyprostanoic acid, a potent inhibitor of platelet aggregation” (J Med Chem, 1979).

Test [1] relates to Platelet. In words: Inhibition of 9.5 x 10^-7 M 9,11 methanoepoxy-PGH2-induced platelet aggregation in human platelet rich plasma at 10^-4 M incubated for 1.5 mins at 37.5 degC. The format is functional. An outline of the steps: (§1)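 Human platelet-rich plasma incubated with test agent for 1.5 min at 37.5 °C, then aggregating agent added. Aggregation followed for 5 min turbidimetrically in a dual-channel aggregometer. Baseline (0%) was set with PRP. Full scale (100%) was set at the optical density of plasma treated with the aggregating agent alone. Agents were also checked for agonist activity at 10^-4 and 10^-6 M.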

Test [2] deals with Platelet. The experiment in a line: Induction of 1.4 x 10^-6 M PGH2-induced platelet aggregation in human platelet rich plasma at 10^-4 to 10^-6 M incubated for 1.5 mins at 37.5 degC.
The subject of test [3] is Platelet. The experiment in a line: Inhibition of 8.2 x 10^-4 M arachidonic acid-induced platelet aggregation in human platelet rich plasma at 10^-4 M incubated for 1.5 mins at 37.5 degC. The format is functional. An outline of the steps: as §1
Test [4] relates to Platelet. The experiment in a line: Induction of 9.5 x 10^-7 M 9,11 methanoepoxy-PGH2-induced platelet aggregation in human platelet rich plasma at 10^-4 to 10^-6 M incubated for 1.5 mins at 37.5 degC.
Test [5] has as its system Platelet. In words: Induction of 8.2 x 10^-4 M arachidonic acid-induced platelet aggregation in human platelet rich plasma at 10^-4 to 10^-6 M incubated for 1.5 mins at 37.5 degC.
Test [6] has as its system Platelet. The experiment in a line: Inhibition of 2 x 10^-6 M ADP-induced platelet aggregation in human platelet rich plasma at 10^-4 to 10^-6 M incubated for 1.5 mins at 37.5 degC. The format is functional. An outline of the steps: as §1
The subject of test [7] is Platelet. In words: Inhibition of 8.5 x 10^-7 M 9,11 methanoepoxy-PGH2-induced platelet aggregation in human platelet rich plasma incubated for 1.5 mins at 37.5 degC. The format is functional. The note with it: 0.025 h.
In test [8] the test system is Platelet. In words: Inhibition of 1.4 x 10^-6 M PGH2-induced platelet aggregation in human platelet rich plasma at 10^-4 M incubated for 1.5 mins at 37.5 degC. The format is functional. An outline of the steps: as §1
The subject of test [9] is Platelet. In words: Inhibition of 2 x 10^-6 M ADP-induced platelet aggregation in human platelet rich plasma at 10^-4 M incubated for 1.5 mins at 37.5 degC. In kind it is functional. In short, it runs like this: as §1
The target in a further test is T1, Thromboxane-A synthase (Homo sapiens, UniProt P24557).
T1 sequence (P24557 whole entry): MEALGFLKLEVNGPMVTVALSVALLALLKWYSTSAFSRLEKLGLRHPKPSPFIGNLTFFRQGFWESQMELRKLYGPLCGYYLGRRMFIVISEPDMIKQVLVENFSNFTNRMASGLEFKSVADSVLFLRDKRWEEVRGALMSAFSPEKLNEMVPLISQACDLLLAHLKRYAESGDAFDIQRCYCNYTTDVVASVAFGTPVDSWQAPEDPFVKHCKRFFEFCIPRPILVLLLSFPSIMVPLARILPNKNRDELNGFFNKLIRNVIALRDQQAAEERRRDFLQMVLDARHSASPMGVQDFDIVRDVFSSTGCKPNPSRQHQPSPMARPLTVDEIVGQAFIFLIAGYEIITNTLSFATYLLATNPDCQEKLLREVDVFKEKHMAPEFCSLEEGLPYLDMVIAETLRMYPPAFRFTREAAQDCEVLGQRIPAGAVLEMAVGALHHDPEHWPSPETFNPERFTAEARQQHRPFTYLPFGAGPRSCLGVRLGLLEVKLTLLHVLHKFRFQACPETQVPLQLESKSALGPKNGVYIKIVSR
In words: Inhibition of thromboxane synthetase in intact human platelet microsomes assessed as inhibition of [1-14C]PGH2 to [1-14C]TxA2.

Test [10] relates to Platelet. The experiment in a line: Effect on arachidonic acid metabolism in washed human platelet assessed as TxB2 level at 10^-4 M by GC-MS analysis (reference value: 14 nmol). In kind it is functional.
The subject of test [11] is Platelet. The experiment in a line: Inhibition of 8.3 x 10^-4 M arachidonic acid-induced platelet aggregation in human platelet rich plasma incubated for 1.5 mins at 37.5 degC. The note with it: 0.025 h. In kind it is functional.
In test [12] the test system is Platelet. The experiment in a line: Effect on arachidonic acid metabolism in washed human platelet assessed as HETE level at 10^-4 M by GC-MS analysis (reference value: 23 nmol). In kind it is functional.
The subject of test [13] is Platelet. The experiment in a line: Inhibition of TxA2-induced platelet aggregation in aspirinated human platelet at 10^-4 M incubated for 1.5 mins at 37.5 degC cells preincubated with PGH2 for 15 secs. The format is functional, cell-based. An outline of the steps: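 TxA2 was generated by stirring human platelet microsomes (0.1 mL, 1.9 mg protein/mL) with PGH2 at 37.5 °C for 15 s. The methods give PGH2 as 10^-4 M; the legend gives it as 1.4 nmol. Aspirinated PRP (0.9 mL), preincubated 1.5 min with inhibitor, was then added. Aggregation was monitored for 5 min. Boiled microsomes served as control.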

SMILES strings stand for the structures. Activity calls are given as the source filed them. The rule behind the calls is not given here.

Take `CCOC(=O)N1[C@H]2C[C@@H]([C@H](CCCCCCC(=O)O)[C@H]2O)N1C(=O)OCC` (racemic): the figures for the “inhibition (INH)” value with Platelet [1] and in the test with Platelet [3] were 21% and 0%, respectively. Besides, in the test on Platelet [2], the induction result was “inactive”. Further, the “induction of platelet aggregation” value in the test on Platelet [4] and in the test with Platelet [5] was “inactive” each time. Besides, in the test with Platelet [6], the inhibition entry was “inactive”.
A word on the IC50: it is the concentration that inhibits the measured activity by half. With `C=CCO[C@@H]1[C@@H](CCCCCCC(=O)O)[C@@H]2C[C@@H]1N(C(=O)OCC)N2C(=O)OCC` (racemic), the “inhibition (INH)” value stood at 88% in the test on Platelet [1], 0% in the test on Platelet [3], 100% in the test with Platelet [8] and 0% in the test on Platelet [9]. Besides, the IC50 in the test with Platelet [7] stood at 36 µM. For the same compound, the induction result with Platelet [2] is “inactive”. The “induction of platelet aggregation” value with Platelet [4] and in the test with Platelet [5] was “inactive” throughout. Also, the inhibition entry in the test with Platelet [6] was “inactive”.
With `C=CCO[C@@H]1[C@@H](CCCCCCC(=O)O)[C@@H]2C[C@@H]1N=N2` (racemic), the figures for the “inhibition (INH)” value with Platelet [1] and in the test on Platelet [3] were 20% and 0%, respectively. The induction result with Platelet [2] is “inactive”. Also, the “induction of platelet aggregation” value with Platelet [4] and with Platelet [5] was “inactive” each time. Moreover, in the test with Platelet [6], the inhibition entry was “inactive”.
Regarding `CCCCCC(O)CO[C@@H]1[C@@H](CCCCCCC(=O)O)[C@@H]2C[C@@H]1N=N2` (mixture of isomers), the “inhibition (INH)” value in the test on Platelet [1] stood at 100%; in the test on Platelet [3], 100%; in the test with Platelet [8], 100%; in the test with Platelet [9], 0%. For the same compound, the 50% inhibitory concentration (IC50) at Thromboxane-A synthase turned out to be 1 µM; in the test with Platelet [7] it was 5.5 µM; in the test on Platelet [11] it was 31 µM. Further, the Activity was found to be 0 nmol in the test on Platelet [10] and 27 nmol in the test on Platelet [12]. Also, the induction entry in the test with Platelet [2] is “inactive”. Further, the “induction of platelet aggregation” value in the test with Platelet [4] and in the test with Platelet [5] was “inactive” each time. In the test with Platelet [6], the inhibition entry is “inactive”. In addition, in the test with Platelet [13], the inhibition result was “Active”.
On to `CCCCCC(O)CO[C@@H]1[C@@H](CCCCCCC(=O)O)[C@@H]2C[C@@H]1N(C(=O)OCC)N2C(=O)OCC` (mixture of isomers), for which the “inhibition (INH)” value with Platelet [1] amounted to 20%; with Platelet [3], 0%. Moreover, the induction entry with Platelet [2] was “inactive”. The “induction of platelet aggregation” value in the test on Platelet [4] and with Platelet [5] was “inactive” in each case. For the same compound, the inhibition result in the test with Platelet [6] is “inactive”.
